Publication PMC6030940 (International Journal of Nanomedicine, 2018)
Entries after “also recorded” stand apart in the source; their conditions may differ. Values belong to the compound of their own block, whether it stands above or below them.

Assays:
[1] = Morphology and size by scanning electron microscopy; assay type: physicochemical; conditions: SEM images
Summary of the method: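 Samples were fixed on SEM stubs with double-sided adhesive tape and coated with Au. They were imaged by scanning electron microscopy at 15 kV acceleration voltage.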

[2] = has been reported; cited from earlier work
[3] = test system: MDCK-MDR1 cell monolayer; test: Bidirectional transport across MDCK-MDR1 cell monolayer; conditions: BBR in the presence of 10 µM verapamil
[4] = test system: P-gp (MDR1); test: as above; conditions: dog, MDCK-MDR1, pH 7.4
[5] = test system: Pgp; test: as above; conditions: dog, MDCK-MDR1, pH 7.4
[6] = test system: Pgp mRNA in T84 cells; conditions: 10 µM, 72 h; cited from earlier work
[7] = test system: Pgp expression in kidney cancer cells; conditions: 5 ng/mL, 72 h; cited from earlier work
[8] = target: T1, Pgp (Homo sapiens, UniProt P08183); test: Cellular uptake of Rhodamine123 by MDCK-MDR1 cells; assay type: cell-based; conditions: 37°C, 90 min, Figure 2
T1 sequence (P08183 whole entry): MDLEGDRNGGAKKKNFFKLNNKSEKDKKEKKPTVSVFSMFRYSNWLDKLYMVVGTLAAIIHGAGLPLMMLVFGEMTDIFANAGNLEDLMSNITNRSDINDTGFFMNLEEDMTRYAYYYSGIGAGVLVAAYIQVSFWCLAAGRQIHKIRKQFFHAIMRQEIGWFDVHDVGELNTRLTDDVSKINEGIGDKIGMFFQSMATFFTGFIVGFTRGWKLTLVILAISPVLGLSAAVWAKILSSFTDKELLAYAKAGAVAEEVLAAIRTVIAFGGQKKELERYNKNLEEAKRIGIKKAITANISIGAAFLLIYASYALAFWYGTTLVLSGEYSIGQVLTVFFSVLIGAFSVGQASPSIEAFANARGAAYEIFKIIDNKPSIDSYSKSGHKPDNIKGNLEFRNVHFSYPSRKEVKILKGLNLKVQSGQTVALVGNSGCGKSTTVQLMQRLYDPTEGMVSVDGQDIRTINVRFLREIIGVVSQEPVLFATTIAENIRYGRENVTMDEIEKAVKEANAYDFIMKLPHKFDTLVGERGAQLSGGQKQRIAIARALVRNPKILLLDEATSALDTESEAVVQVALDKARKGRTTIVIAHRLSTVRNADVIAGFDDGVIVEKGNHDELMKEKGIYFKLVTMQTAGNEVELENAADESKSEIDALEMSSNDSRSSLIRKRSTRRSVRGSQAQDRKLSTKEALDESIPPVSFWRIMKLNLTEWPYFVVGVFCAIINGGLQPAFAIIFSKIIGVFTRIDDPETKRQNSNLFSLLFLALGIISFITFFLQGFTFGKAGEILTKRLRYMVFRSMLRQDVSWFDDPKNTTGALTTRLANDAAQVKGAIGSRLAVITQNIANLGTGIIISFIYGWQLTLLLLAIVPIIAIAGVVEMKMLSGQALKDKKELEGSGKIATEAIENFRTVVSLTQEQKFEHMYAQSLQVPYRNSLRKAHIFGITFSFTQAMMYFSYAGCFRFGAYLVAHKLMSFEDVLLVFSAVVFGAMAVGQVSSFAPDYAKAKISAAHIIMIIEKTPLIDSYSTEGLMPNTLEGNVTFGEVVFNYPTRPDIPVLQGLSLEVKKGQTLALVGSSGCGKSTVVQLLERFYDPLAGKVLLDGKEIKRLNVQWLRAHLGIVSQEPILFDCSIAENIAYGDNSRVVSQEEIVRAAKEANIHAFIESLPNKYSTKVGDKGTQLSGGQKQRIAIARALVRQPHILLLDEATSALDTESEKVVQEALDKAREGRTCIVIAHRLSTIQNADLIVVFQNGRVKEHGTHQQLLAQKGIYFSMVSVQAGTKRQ

[9] = no reference given; cited from earlier work
[10] = target: T1, Pgp; test: Cellular uptake of BBR in MDCK-MDR1 cells; assay type: cell-based; conditions: BS20 8.1 µM, BBR 100 µM, 37°C, 90 min
[11] = test system: Pgp protein expression in MDCK-MDR1 cells; test: Cellular Pgp protein expression, Western blotting; assay type: cell-based; conditions: BS20 5 or 10 µM, 3 h and 24 h
[12] = test system: Pgp mRNA expression in MDCK-MDR1 cells; test: Pgp mRNA expression, real-time quantitative PCR; assay type: cell-based; conditions: normalized to GAPDH
Summary of the method: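 MDCK-MDR1 cells (DMEM, 10% FBS, 37°C, 5% CO2) were exposed to the test surfactant for 3 or 24 h. Total RNA was kit-extracted and reverse-transcribed with gDNA eraser. qPCR ran 95°C 30 s, then 40 cycles of 95°C 5 s and 60°C 30 s, followed by melt-curve analysis. Pgp expression was normalised to GAPDH by the 2−ΔΔCq method.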

[13] = test system: intracellular ATP in MDCK-MDR1 cells; test: Intracellular ATP level, ATPlite luminescence assay; assay type: cell-based, canine; conditions: BS20 5 or 10 µM
Summary of the method: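 MDCK-MDR1 cells were seeded at 1 × 10^4 cells/well, left to adhere overnight, then exposed to the test surfactant at 5 or 10 μM for 3 or 24 h. Cells were lysed by three freeze-thaw cycles in lysis reagent. Substrate reagent was added and plates rocked 10 min at room temperature. ATPlite luminescence was read on a plate reader.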

[14] = target: human Pgp membrane (Homo sapiens, UniProt P08183); test: Pgp ATPase activity, Pgp-Glo assay system; conditions: 37°C, 120 min
Sequence of human Pgp membrane (P08183 whole entry): as above

[15] = test system: Caco-2 monolayer; conditions: previous study; cited from earlier work

size by SEM [1]: 1–2 µm
absorptive quotient (AQ) [3]: 0.344
secretory quotient (SQ) [3]: 1.16
efflux ratio at 120 min, 10 µM [4]: 7.12
Papp A→B at 120 min, 10 µM [5]: 0.4 ± 0.01 ×10⁻⁶ cm/s
Papp B→A at 120 min, 10 µM [5]: 2.85 ± 0.04 ×10⁻⁶ cm/s
Compound: COc1ccc2cc3[n+](cc2c1OC)CCc1cc2c(cc1-3)OCO2 [BBR, Berberine]
oral bioavailability [2]: < 1%

Compound: CC(C)CN(C[C@@H](O)[C@H](Cc1ccccc1)NC(=O)O[C@H]1CCOC1)S(=O)(=O)c1ccc(N)cc1 [amprenavir]
increase of mRNA levels of Pgp [6]: 5.1 fold

Compound: C/C=C1\NC(=O)[C@H]2CSSCC/C=C/[C@H](CC(=O)N[C@H](C(C)C)C(=O)N2)OC(=O)[C@H](C(C)C)NC1=O [depsipeptide]
increased expression levels of Pgp [7]: 6.3 fold

Compound: C=C[C@H]1C[N@@]2CC[C@H]1C[C@@H]2[C@@H](O)c1ccnc2ccc(OC)cc12 [quinidine]
increase of mRNA levels of Pgp [6]: 3.8 fold

Compound: D-α-Tocopherol polyethylene glycol 1000 succinate [TPGS]
effect on intracellular accumulation of Rho123 [8]: most powerful nonionic surfactant with the function of Pgp inhibition
critical micelle concentration [9]: 0.02 mM

increase of cellular uptake of BBR vs BBR group [10]: 4.1 fold
size by SEM [1]: > 5 µm
stimulation of Pgp-ATPase activity vs normal control (basal level) ([14]; BS20 5 µM): 3.5 fold
stimulation of Pgp-ATPase activity vs normal control (basal level) ([14]; BS20 10 µM): 4.5 fold
Compound: polyoxyethylene (20) stearyl ether [BS20]
effect on intracellular accumulation of Rho123 [8]: presented the most potency on increasing the intracellular accumulation of Rho123
Pgp protein expression [11]: no significant changes in Pgp protein expression
Pgp mRNA expression ([12]; BS20 5 µM, 3 h): 0.9 fold
Pgp mRNA expression ([12]; BS20 5 µM, 24 h): 2.3 fold
Pgp mRNA expression ([12]; BS20 10 µM, 3 h): 1.4 fold
Pgp mRNA expression ([12]; BS20 10 µM, 24 h): 3.8 fold
activity of intracellular ATP ([13]; 3 h): dose-dependently inhibited; also recorded: inhibited the activity of intracellular ATP
activity of intracellular ATP ([13]; 24 h): reversed to normal level
critical micelle concentration [9]: 0.006 mM

Compound: polyoxyethylene (23) lauryl ether [Brij-35]
permeation of bis(12)-hupyridone through Caco-2 monolayer [15]: significantly increase the permeation
